Assay results published in publication PMC12467390 (ACS infectious diseases, 2025).
Values after ≈ are worked out from the molar mass of the structure shown. Where two headings read alike, the source gives them in different places.

Assays:
Tet50 = Tet50 (Unknown prokaryotic organism, UniProt A0A059WYP6); test: Steady-state TC consumption assay; format: biochemical; settings: for Apparent decay constant of IC50 versus pre-incubation time: Tet50
TetX7 [1] = test: Steady-state TC consumption assay; format: biochemical; settings: dark; for Time-dependence of TetX7 inhibition: pre-incubation 0-240 min; for Apparent IC50 Values, TetX7: no pre-incubation, none detected = no inhibition up to 2.5 mM
[2] = biological target: 4-hydroxybenzoate-3-monooxygenase (PHBH) (Pseudomonas fluorescens, UniProt P00438); test: PHBH NADPH consumption assay; format: biochemical
Outline: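 PHBH came from a codon-optimized pobA gene expressed in E. coli: grown at 37 °C in LB with kanamycin, induced with 1 mM IPTG at 15 °C for 12–15 h. It was purified by imidazole elution at pH 8.0 and dialyzed overnight. Activity was measured with para-hydroxybenzoic acid as substrate, following NADPH consumption at A340. Time-dependence was assessed by pre-incubating inhibitor with enzyme for varying times before starting the reaction.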

[3] = tested on: E. coli DH5αZ1 empty vector (pZE24); settings: aTC alone; empty vector control; ref [28],[30],[31]; cited from earlier work
[4] = tested on: E. coli DH5αZ1 expressing TetX7 from pZE24; settings: aTC alone, ref [28],[30],[31]; cited from earlier work
[5] = tested on: E. coli DH5αZ1 expressing Tet50 from pZE24; settings: aTC alone, ref [28],[30],[31]; cited from earlier work
[6] = tested on: E. coli DH5αZ1 expressing TetX7 or Tet50; settings: TC at 8 μg/mL; resistant strains; ref [28],[30],[31]; cited from earlier work
[7] = tested on: E. coli DH5αZ1 empty vector (pZE24); test: MIC by broth microdilution, empty vector control; format: cell-based; settings: for MIC: Escherichia coli; for MIC, Empty, + TC: presence of 8 μg/mL TC
TetX7 [8] = test: Reversibility of TetX7 inhibition by exhaustive dialysis; format: biochemical; settings: 60 min pre-incubation in the dark; dialysis at 4 °C
[9] = tested on: E. coli DH5αZ1 expressing TetX7 from pZE24; test: MIC by broth microdilution, TetX7::pZE24; format: cell-based; settings: for MIC, TetX7, + TC: presence of 8 μg/mL TC
TetX6 = TetX6 (Chryseobacterium oncorhynchi, UniProt A0A316WTJ0); format: biochemical; settings: dark; no pre-incubation; none detected = no inhibition up to 2.5 mM
[10] = tested on: E. coli DH5αZ1 expressing Tet50 from pZE24; test: MIC by broth microdilution, Tet50::pZE24; format: cell-based; settings: Escherichia coli, read-out: MIC, Tet50, − TC
[11] = shielded from light, pre-incubation 0-240 min
[12] = dark, compounds 1 and 2 up to 2.5 mM

Sequence of Tet50 (A0A059WYP6 whole entry): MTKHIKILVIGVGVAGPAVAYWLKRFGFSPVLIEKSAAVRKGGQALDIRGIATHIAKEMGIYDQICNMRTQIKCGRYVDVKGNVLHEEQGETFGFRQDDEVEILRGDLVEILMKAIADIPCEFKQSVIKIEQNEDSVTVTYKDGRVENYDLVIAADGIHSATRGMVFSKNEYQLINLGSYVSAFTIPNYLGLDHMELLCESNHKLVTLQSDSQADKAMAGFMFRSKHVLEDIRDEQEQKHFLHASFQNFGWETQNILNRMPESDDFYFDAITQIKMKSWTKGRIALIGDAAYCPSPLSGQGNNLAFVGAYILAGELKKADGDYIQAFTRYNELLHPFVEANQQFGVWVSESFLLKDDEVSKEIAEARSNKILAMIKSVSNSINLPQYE
Sequence of 4-hydroxybenzoate-3-monooxygenase (PHBH) (P00438 whole entry): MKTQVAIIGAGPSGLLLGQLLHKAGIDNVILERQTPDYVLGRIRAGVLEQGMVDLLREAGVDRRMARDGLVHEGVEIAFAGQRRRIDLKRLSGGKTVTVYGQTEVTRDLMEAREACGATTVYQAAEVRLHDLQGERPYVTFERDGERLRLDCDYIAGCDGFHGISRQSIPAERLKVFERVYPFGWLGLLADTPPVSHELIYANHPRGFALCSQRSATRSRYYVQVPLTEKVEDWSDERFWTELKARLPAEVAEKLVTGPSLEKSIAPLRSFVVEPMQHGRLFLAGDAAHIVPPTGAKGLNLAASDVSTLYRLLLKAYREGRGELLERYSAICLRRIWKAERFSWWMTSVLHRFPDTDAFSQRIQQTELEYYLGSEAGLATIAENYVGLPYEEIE

With Cc1c2c(c(O)c3c(O)cccc13)C(=O)[C@]1(O)C(=O)C(C(N)=O)=C(O)[C@@H](N(C)C)[C@@H]1C2 [aTC, anhydrotetracycline] the “Time-dependence of Tet50 inhibition” value (Tet50; blue light irradiation) was “time-dependent inhibition”, the “Time-dependence of Tet50 inhibition” value (Tet50; [11]) was “not time-dependent” and the “Time-dependence of TetX7 inhibition” value (TetX7 [1]) was “did not observe any time-dependence”. The “Inhibition of PHBH” value [2, 12] was “Inhibition was detected”, the “MIC of aTC” value [3] was 4 µg/mL and the “MIC of aTC” value [4] was 8 µg/mL. For the same compound, the “MIC of aTC” value [5] was 8 µg/mL and the “Inhibitor concentration that rescues growth inhibitory activity of TC” value [6] was no less than 2 µg/mL.
In the case of CN(C)[C@@H]1C(O)=C(C(N)=O)C(=O)[C@@]2(O)C(O)=C3C(=O)c4c(O)cccc4[C@@](C)(O)[C@H]3C[C@@H]12 [TC, tetracycline, reference compound], the MIC ([7]; read-out: MIC of TC) is reported as 1 µg/mL.
For C#CCN(C)Cc1ccc2c(C)c3c(c(O)c2c1O)C(=O)[C@]1(O)C(=O)C(C(N)=O)=C(O)[C@@H](N(C)C)[C@@H]1C3 [Compound 5, (4S,4aS,12aS)-4-(dimethylamino)-3,10,11,12a-tetrahydroxy-6-methyl-9-((methyl(prop-2-yn-1-yl)amino)methyl)-1,12-dioxo-1,4,4a,5,12,12a-hexahydrotetracene-2-carboxamide], the “Apparent decay constant of IC50 versus pre-incubation time” value (Tet50; blue light irradiation) was 0.5 ± 0.1 min⁻¹, the “Time-dependence of Tet50 inhibition” value (Tet50; blue light irradiation) was “time- and light- dependent irreversible inactivation of Tet50” and the “Time-dependence of Tet50 inhibition” value (Tet50; [11]) was “clear decrease in the apparent IC50 value correlating to longer enzyme–inhibitor pre-incubation times”. For the same compound, the “Time-dependence of TetX7 inhibition” value (TetX7 [1]) was “did not observe any time-dependence”, the “TetX7 activity after exhaustive dialysis versus before” value (TetX7 [8]) was “reversed upon exhaustive dialysis” and the “MIC, Empty, + TC” value [7] was less than 1 µg/mL. For the same compound, the MIC ([9]; Escherichia coli, read-out: MIC, TetX7, − TC) was 64 µg/mL (≈ 126 µM) and the “MIC, TetX7, + TC” value [9] was 2 µg/mL.
For CC1(NCc2ccccc2)CC1 [Compound 1, N-(1-methyl)cyclopropylbenzylamine], the “Time-dependence of Tet50 inhibition” value (Tet50; blue light irradiation) was “inhibit Tet50 in a time-dependent manner”, the “Apparent IC50 Values, TetX7” value (TetX7 [1]) was “none detected^a” and the “Apparent IC50 Values, TetX6” value (TetX6) was “none detected^a”. For the same compound, the “Inhibition of PHBH” value ([2]; blue light irradiation) was “potent time-dependent and dose-dependent inhibition” and the “Inhibition of PHBH” value [2, 12] was “no inhibition”.
With C#CCN(C)Cc1ccccc1 [Compound 2, N-methyl-N-benzyl-propargylamine] the “Time-dependence of Tet50 inhibition” value (Tet50; blue light irradiation) was “inhibit Tet50 in a time-dependent manner”, the “Apparent IC50 Values, TetX7” value (TetX7 [1]) was “none detected^a” and the “Apparent IC50 Values, TetX6” value (TetX6) was “none detected^a”. The “Inhibition of PHBH” value ([2]; blue light irradiation) was “potent time-dependent and dose-dependent inhibition” and the “Inhibition of PHBH” value [2, 12] was “no inhibition”.
For C#CCNCc1ccc2c(C)c3c(c(O)c2c1O)C(=O)[C@]1(O)C(=O)C(C(N)=O)=C(O)[C@@H](N(C)C)[C@@H]1C3.Cl [Compound 4, (4S,4aS,12aS)-4-(dimethylamino)-3,10,11,12a-tetrahydroxy-6-methyl-1,12-dioxo-9-((prop-2-yn-1-ylamino)methyl)-1,4,4a,5,12,12a-hexahydrotetracene-2-carboxamide hydrochloride], the “Time-dependence of Tet50 inhibition” value (Tet50; blue light irradiation) was “slower time-dependent inactivation”, the “Time-dependence of Tet50 inhibition” value (Tet50; [11]) was “clear decrease in the apparent IC50 value correlating to longer enzyme–inhibitor pre-incubation times” and the “Time-dependence of TetX7 inhibition” value (TetX7 [1]) was “did not observe any time-dependence”. For the same compound, the “Time-dependence of PHBH inhibition” value ([2]; dark) was “time-dependence was observed”, the “Inhibition of PHBH” value [2, 12] was “Inhibition was detected” and the MIC ([7]; read-out: MIC, Empty, − TC) was 32 µg/mL. For the same compound, the “MIC, Empty, + TC” value [7] was less than 1 µg/mL, the “MIC, TetX7, + TC” value [9] was 2 µg/mL and the MIC [10] was 32 µg/mL.
For Cc1c2c(c(O)c3c(O)c(CNC4(C)CC4)ccc13)C(=O)[C@]1(O)C(=O)C(C(N)=O)=C(O)[C@@H](N(C)C)[C@@H]1C2.Cl [Compound 3, (4S,4aS,12aS)-4-(dimethylamino)-3,10,11,12a-tetrahydroxy-6-methyl-9-(((1-methylcyclopropyl)amino)methyl)-1,12-dioxo-1,4,4a,5,12,12a-hexahydrotetracene-2-carboxamide hydrochloride], the “Apparent decay constant of IC50 versus pre-incubation time” value (Tet50; blue light irradiation) was 0.9 ± 0.3 min⁻¹, the “Time-dependence of Tet50 inhibition” value (Tet50; [11]) was “clear decrease in the apparent IC50 value correlating to longer enzyme–inhibitor pre-incubation times” and the “Time-dependence of TetX7 inhibition” value (TetX7 [1]) was “did not observe any time-dependence”. For the same compound, the “Time-dependence of PHBH inhibition” value ([2]; dark) was “time-dependence was observed”, the “Inhibition of PHBH” value [2, 12] was “Inhibition was detected” and the MIC ([7]; read-out: MIC, Empty, − TC) was 32 µg/mL. For the same compound, the “MIC, Empty, + TC” value [7] was less than 1 µg/mL and the “MIC, TetX7, + TC” value [9] was 8 µg/mL.
